Measured values published in article PMC9313898 (Journal of Thrombosis and Haemostasis, 2022).
Entries after “also recorded” stand apart in the source; their conditions may differ. Blank lines part the entries; values can stand above or below the molecule they belong to.

Assays:
[1] = cited from earlier work
APTT in rabbit plasma [2] = assay: APTT clotting time in rabbit plasma; format: biochemical; details: mean, n = 2–9
Procedure, shortened: (§1)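 Plasma came from untreated donor animals, collected into citrate, centrifuged at 2500 ×g for 20 min at 4°C, and stored at −20°C. Plasma was incubated with test compound (0–37.5 µM) for 3 min at 37°C, then with kaolin/cephalin APTT reagent for 3 min. Clotting was started with 0.025 M CaCl₂ and timed on an automated coagulometer. EC₁₅₀ is the concentration giving a 1.5‑fold APTT increase.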

APTT in dog plasma = assay: APTT clotting time in dog plasma; format: biochemical; details: mean, n = 2–9
Procedure, shortened: as §1

APTT in pig plasma = assay: APTT clotting time in pig plasma; format: biochemical; details: mean, n = 2–9
Procedure, shortened: as §1

[3] = system: APTT in guinea pig plasma; assay: APTT clotting time in guinea pig plasma; format: biochemical; details: mean, n = 2–9
Procedure, shortened: as §1

APTT in mouse plasma = assay: APTT clotting time in mouse plasma; format: biochemical; details: mean, n = 2–9
Procedure, shortened: as §1

APTT in rat plasma = assay: APTT clotting time in rat plasma; format: biochemical; details: mean, n = 2–9
Procedure, shortened: as §1

[4] = system: APTT in plasma of monkeys; assay: APTT clotting time in monkey plasma; format: biochemical
PT in human plasma = assay: Prothrombin time in human plasma; format: biochemical; details: 0–37.5 µM
Procedure, shortened: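 Human citrated plasma (pooled volunteer plasma or purchased) was incubated with test compound (0–37.5 µM) for 3 min at 37°C. It was then mixed with thromboplastin, and clotting time was measured at 37°C on an automated coagulometer.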

[5] = system: New Zealand White rabbits; assay: Arterial thrombosis; format: in vivo; details: rabbit carotid artery FeCl2
[6] = system: New Zealand White rabbits; assay: Ear bleeding time in the arterial FeCl2-injury rabbit model; format: in vivo
[7] = system: New Zealand White rabbits; assay: Gum bleeding time in rabbits; format: in vivo; details: rabbit; intravenous asundexian
Procedure, shortened: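 Male New Zealand White rabbits (2.7–3.0 kg) were under ketamine/xylazine anaesthesia during the arterial FeCl₂‑injury thrombosis experiment. Test compound was given i.v., alone or with aspirin plus ticagrelor. Ear bleeding time and, by an equivalent technique, gum‑mucosa bleeding time were recorded as the time at which bleeding stopped.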

FXIa [8] = molecular target: T1, FXIa (Oryctolagus cuniculus, UniProt G1SSQ6); assay: Ex vivo FXIa inhibition in the arterial FeCl2-injury rabbit model; details: mean (± SD) vs control group
Procedure, shortened: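 Anaesthetised male New Zealand White rabbits received oral test compound in the arterial FeCl₂‑injury model. Citrated blood was drawn at the start of the thrombosis experiment, centrifuged at 2500 ×g for 10 min at 4°C, and stored at −20°C. FXIa activity was measured by kaolin/cephalin activation (3 min, 37°C), then 400 µM AMC substrate plus 5.6 µM kallikrein inhibitor. The fluorescence slope over the first 5 min was compared with controls.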

[9] = system: New Zealand White rabbits; assay: Venous thrombosis; format: in vivo; details: rabbit jugular vein FeCl2
Procedure, shortened: (§2)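 Male New Zealand White rabbits (2.7–3.0 kg) were anaesthetised with ketamine/xylazine, with the femoral artery and vein cannulated. Thirty min after i.v. dosing, the jugular vein was exposed to FeCl₂ (13% in 100 µl water) on filter paper for 5 min. After a further 30 min the injured vein was excised and the thrombus weighed. Ear bleeding time was recorded as the time bleeding stopped.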

[10] = system: New Zealand White rabbits; assay: Ear bleeding time in the venous FeCl2-injury rabbit model; format: in vivo; details: asundexian 0.6, 2, or 6 mg/kg iv, any dose group
Procedure, shortened: as §2

[11] = system: New Zealand White rabbits; assay: Rabbit liver-injury bleeding model; format: in vivo
Procedure, shortened: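 Male New Zealand White rabbits (2.5–3.3 kg) were anaesthetised with ketamine/xylazine and kept at 37°C. A 1 × 1 cm triangular wedge was cut from the liver edge. Pre‑weighed swabs were applied at 30‑s intervals for up to 30 min to give bleeding time and blood loss.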

APTT in rabbit plasma [12] = assay: Ex vivo APTT in the rabbit liver-injury model
PT in rabbit plasma = assay: Ex vivo PT in the rabbit liver-injury model
[13] = system: New Zealand White rabbits; assay: Arterio-venous shunt model in rabbits, prevention protocol; format: in vivo; details: rabbit AV shunt; for Thrombus weight: mean (± SEM), control 14.8 (± 2) mg
Procedure, shortened: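 Male New Zealand White rabbits (2.7–3.0 kg) were anaesthetised with ketamine/xylazine (i.m. bolus, then ear‑vein infusion). A shunt joined the right carotid artery to the left jugular vein through a 4 cm polyethylene tube holding a 6 cm nylon‑wire loop. An i.v. bolus (0.3, 1 or 3 mg/kg) was given 10 min before opening. After 15 min the wire and thrombus were removed and weighed.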

[14] = system: New Zealand White rabbits; assay: Arterio-venous shunt model in rabbits, intervention protocol; format: in vivo; details: rabbit AV shunt
Procedure, shortened: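 Anaesthetised male New Zealand White rabbits (2.7–3.0 kg, ketamine/xylazine) carried a carotid‑artery to jugular‑vein shunt: a 4 cm polyethylene tube with a 6 cm nylon‑wire loop. Test compound was given as an i.v. bolus (1 or 5 mg/kg) via the femoral vein 10 min after the shunt was opened. The shunt ran 30 min, then the wire and attached thrombus were weighed.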

[15] = system: New Zealand White rabbits; assay: Ear bleeding time in the AV shunt model, prevention protocol; format: in vivo; details: rabbit AV shunt, any dose (0.3, 1, 3 mg/kg iv) or time point
FXIa [16] = molecular target: T1, FXIa; assay: Ex vivo FXIa activity in the AV shunt model; details: rabbit AV shunt; preventative and interventional iv treatment
[17] = apixaban 1 mg/kg iv + aspirin + ticagrelor
[18] = apixaban 3 mg/kg iv + aspirin + ticagrelor
[19] = dabigatran high dose (1 mg/kg iv)
[20] = dabigatran low dose (0.3 mg/kg iv)

T1 sequence (G1SSQ6 19-624): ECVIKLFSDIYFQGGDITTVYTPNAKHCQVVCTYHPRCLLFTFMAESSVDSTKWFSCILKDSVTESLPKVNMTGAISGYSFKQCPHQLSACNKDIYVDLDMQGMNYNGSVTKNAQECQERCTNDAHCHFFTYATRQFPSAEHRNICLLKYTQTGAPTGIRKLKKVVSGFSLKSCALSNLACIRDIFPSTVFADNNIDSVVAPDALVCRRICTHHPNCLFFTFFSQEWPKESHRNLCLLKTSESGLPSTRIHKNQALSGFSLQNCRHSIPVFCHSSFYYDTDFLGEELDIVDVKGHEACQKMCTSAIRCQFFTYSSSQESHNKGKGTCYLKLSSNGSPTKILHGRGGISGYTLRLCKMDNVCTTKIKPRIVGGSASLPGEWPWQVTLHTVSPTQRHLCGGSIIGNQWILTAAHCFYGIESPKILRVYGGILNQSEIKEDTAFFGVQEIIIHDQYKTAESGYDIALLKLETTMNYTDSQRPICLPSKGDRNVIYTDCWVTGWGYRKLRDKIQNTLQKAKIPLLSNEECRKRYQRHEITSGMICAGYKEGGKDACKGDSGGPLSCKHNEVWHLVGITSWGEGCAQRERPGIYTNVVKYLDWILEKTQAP

Molecule: Osocimab: fully human IgG1 antibody targeting coagulation factor XIa
- mean elimination half-life [1]: 30 to 44 days

- Gum bleeding time [7]: no increase
- Bleeding times following ear incision [15]: not prolonged
- Ex vivo FXIa activity (FXIa [16]): reduced FXIa activity
Molecule: CC[C@@H](C(=O)Nc1ccc(C(N)=O)c(F)c1)n1cc(OC)c(-c2cc(Cl)ccc2-n2cc(C(F)(F)F)nn2)cc1=O [asundexian]
- APTT prolongation, EC150 (APTT in rabbit plasma [2]): 1.50 µM
- APTT prolongation, EC150 (APTT in dog plasma): 1.59 µM
- APTT prolongation, EC150 (APTT in pig plasma): 0.51 µM
- APTT prolongation, EC150 [3]: 2.13 µM
- APTT prolongation, EC150 (APTT in mouse plasma): >12.5 µM
- APTT prolongation, EC150 (APTT in rat plasma): >12.5 µM
- Effect on APTT [4]: prolonged
- Effect on PT (PT in human plasma): little to no effect
- Thrombus weight reduction vs control ([5]; asundexian 0.6 mg/kg iv bolus): 25%
- Additional reduction in thrombus weight on top of aspirin and ticagrelor ([5]; asundexian 2 mg/kg iv + aspirin + ticagrelor): 32%
- Additional reduction in thrombus weight on top of aspirin and ticagrelor ([5]; asundexian 6 mg/kg iv + aspirin + ticagrelor): 70%
- Additional reduction in thrombus weight on top of aspirin and ticagrelor ([5]; asundexian 12 mg/kg iv + aspirin + ticagrelor): 98%
- Thrombus weight reduction vs control ([5]; asundexian 20 mg/kg iv bolus): 88%
- Thrombus weight reduction vs control ([5]; oral 10 mg/kg, 2 h before, P < .05): 30%
- Thrombus weight reduction vs control ([5]; oral 30 mg/kg, 2 h before, P < .001): 91%
- Ear bleeding time vs aspirin and ticagrelor alone ([6]; asundexian iv + aspirin + ticagrelor): did not further increase
- Ear bleeding time vs control ([6]; oral asundexian 10 mg/kg and 30 mg/kg): no prolongation
- Ear bleeding time vs control ([6]; prophylactic intravenous asundexian 0.6-20 mg/kg): no increase
- Reduction of FXIa activity ex vivo (FXIa [8]; oral 10 mg/kg): 17% (± 22%)
- Reduction of FXIa activity ex vivo (FXIa [8]; oral 30 mg/kg): 44% (± 29%)
- Thrombus weight reduction vs control ([9]; asundexian 0.6 mg/kg iv): 25%
- Thrombus weight reduction vs control ([9]; asundexian 2 mg/kg iv): 74%
- Thrombus weight reduction vs control ([9]; asundexian 6 mg/kg iv): 90%
- Ear bleeding time [10]: No ear bleeding time prolongation
- Bleeding time vs controls ([11]; asundexian 6 and 12 mg/kg iv): neither 6 nor 12 mg/kg asundexian led to any significant effect; also recorded: no significant effect
- Blood loss vs controls ([11]; asundexian 6 and 12 mg/kg iv): neither 6 nor 12 mg/kg asundexian led to any significant effect; also recorded: no significant effect
- APTT increase (APTT in rabbit plasma [12]; asundexian high dose (12 mg/kg iv)): 2.3 fold
- APTT increase (APTT in rabbit plasma [12]; asundexian low dose (6 mg/kg iv)): 1.7 fold
- Effect on PT (PT in rabbit plasma; asundexian 6 and 12 mg/kg iv): no effect
- Thrombus weight reduction vs control ([13]; 0.3 mg/kg iv): 14%
- Thrombus weight reduction vs control ([13]; 1 mg/kg iv, P < .01): 59%
- Thrombus weight ([13]; 1 mg/kg iv): 6.1 (± 0.9) mg
- Thrombus weight reduction vs control ([13]; 3 mg/kg iv, P < .001): 71%
- Thrombus weight ([13]; 3 mg/kg iv): 4.3 (± 0.5) mg
- Thrombus weight reduction vs control ([14]; 1 mg/kg iv, P < .05): 33%
- Thrombus weight reduction vs control ([14]; 5 mg/kg iv, P < .001): 62%
- Thrombus weight ([14]; 5 mg/kg iv, mean (± SEM), control 36.7 (± 3.2) mg): 14.0 (± 3.5) mg

Molecule: COc1ccc(-n2nc(C(N)=O)c3c2C(=O)N(c2ccc(N4CCCCC4=O)cc2)CC3)cc1 [apixaban, 1‐(4‐methoxyphenyl)‐7‐oxo‐6‐(4‐(2‐oxopiperidin‐1‐yl)phenyl)‐4,5,6,7‐tetrahydro‐1H ‐pyrazolo[3,4‐c]pyridine‐3‐carboxamide, reference compound]
- Additional reduction in thrombus weight on top of aspirin and ticagrelor [5, 17]: 46%
- Additional reduction in thrombus weight on top of aspirin and ticagrelor [5, 18]: 83%
- Increase of ear bleeding time vs aspirin and ticagrelor alone [6, 17]: 2.8 fold
- Increase of ear bleeding time vs aspirin and ticagrelor alone [6, 18]: 6.6 fold

Molecule: [H]/N=C(/N)c1ccc(NCc2nc3cc(C(=O)N(CCC(=O)O)c4ccccn4)ccc3n2C)cc1 [dabigatran, reference compound]
- Increase of bleeding time vs controls ([11]; dabigatran 0.3 mg/kg iv, control mean 5.7 min (340 s)): approximately 5 fold
- Bleeding time ([11]; dabigatran 1 mg/kg iv, maximum observation period 30 min): > 30 min
- APTT increase (APTT in rabbit plasma [12]; [19]): 2.2 fold
- APTT increase (APTT in rabbit plasma [12]; [20]): 1.4 fold
- PT increase (PT in rabbit plasma; [19]): 1.7 fold
- PT increase (PT in rabbit plasma; [20]): 1.1 fold

Molecule: O=C(NC[C@H]1CN(c2ccc(N3CCOCC3=O)cc2)C(=O)O1)c1ccc(Cl)s1 [rivaroxaban, reference compound]
- Thrombus weight reduction (mean) ([5]; rivaroxaban iv 0.08 mg/kg +0.09 mg/kg/hour): 51%
- Thrombus weight reduction (mean) ([5]; rivaroxaban iv 0.24 mg/kg +0.27 mg/kg/hour): 77%
- Ear bleeding time vs control ([6]; rivaroxaban iv bolus + infusion, significant for the higher dose): prolonged

B1: abelacimab: FXI antibody, dual inhibitor of factor XI and factor XIa (antibody, chains of the INN, looked up, V domains shown)
VH: QVQLLESGGGLVQPGGSLRLSCAASGFTFSTAAMSWVRQAPGKGLEWVSGISGSGSSTYYADSVKGRFTISRDNSKNTLYLQMNSLRAEDTAVYYCARELSYLYSGYYFDYWGQGTLVTVSS
VL: QSVLTQPPSASGTPGQRVTISCSGSSSNIGSNDVSWYQQLPGTAPKLLIYKNYNRPSGVPDRFSGSKSGTSASLAISGLQSEDEADYYCSAWDQRQFDVVFGGGTKLTVL
- elimination half-life [1]: 25 to 30 days
